Test results: ChEMBL document CHEMBL1124476, “1-(2-aminoethyl)-6-aryl-4H- [1,2,4]triazolo[4,3-a][1,4]benzodiazepines with diuretic and natriuretic activity” (J Med Chem, 1989)

How the values were obtained:
Rattus norvegicus [1] = organism: Rattus norvegicus; experiment: […]; type: ADME, organism-based, Urine; parameters: dose 1 mg/kg, route oral; conditions: in vivo, po, 1 mg/kg
Outline: (§1)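 Dose-response test in male Sprague-Dawley rats of about 160 g, fasted 24 h, with water withheld 1½ h before and during the test. Each rat got a single gavage of 25 mL/kg 0.9% saline with 0.5% carboxymethylcellulose carrying the agent (0.3–100 mg/kg range). Rats were housed two per metabolism cage, and urine was collected for 5 h. Mean urine volume (mL) was compared with controls (P < 0.05).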

Rattus norvegicus [2] = experiment: Mean excretion of sodium in conscious rats at a dose of 30 mg/kg given orally; type: ADME, organism-based; parameters: dose 30 mg/kg, route oral; conditions: in vivo, po
Outline: (§2)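 Male Sprague-Dawley rats, about 160 g, fasted 24 h and water withheld 1 1/2 h beforehand; food and water withheld during the test. Dosing by gavage with 25 mL/kg 0.9% saline containing 0.5% (carboxymethyl)cellulose, agent dissolved or suspended. Three cages of two rats each per dose, held in metabolism cages. Urine collected over 5 h. Volume given in mL, Na+ in mequiv. Significance versus control at P < 0.05.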

Rattus norvegicus [3] = experiment: Mean excretion of […] in conscious rats at a dose of 1.0 mg/kg given orally; type: ADME, organism-based; parameters: dose 1 mg/kg, route oral; conditions: in vivo, po; outline: as §2
Rattus norvegicus [4] = experiment: Mean excretion of potassium in conscious rats at a dose of 10 mg/kg given orally; type: ADME, organism-based; parameters: dose 10 mg/kg, route oral; conditions: in vivo, po
Outline: (§3)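 Secondary dose-response in male Sprague-Dawley rats (~160 g), fasted and hydrated as in the primary screen. Oral gavage at 0.3-100 mg/kg in 25 mL/kg saline/0.5% CMC, three cages of two rats per dose. Urine collected 5 h; Na, K, Cl, HCO3 measured. Values are mean excretion (mequiv), compared with controls at P < 0.05.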

Rattus norvegicus [5] = experiment: Mean excretion of potassium in conscious rats at a dose of 1.0 mg/kg given orally; type: ADME, organism-based; parameters: dose 1 mg/kg, route oral; conditions: in vivo, po; outline: as §3
Rattus norvegicus [6] = experiment: Mean excretion of chloride in conscious rats at a dose of 100 mg/kg given orally; type: ADME, organism-based; parameters: dose 100 mg/kg, route oral; conditions: in vivo, po; outline: as §3
[7] = Diuretic activity at 40 mg/kg (screening dose-84.7 umol/kg) in […] in a two stage experiment; T/C1.2 = urine vol of treated rats / urine vol of control rats; type: functional
Outline: (§4)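 40 mg/kg given by gavage in 25 mL/kg 0.9% saline with 0.5% (carboxymethyl)cellulose. Four rats per agent, two per metabolism cage; 20 controls; 5 h urine. T/C = treated/control urine volume. Stage-1 T/C of 1.66 or more leads to stage 2; product T/C1·T/C2 of 3.34 or more counts as active.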

Rattus norvegicus [8] = experiment: Mean excretion of chloride in conscious rats at a dose of 10 mg/kg given orally; type: ADME, organism-based; parameters: dose 10 mg/kg, route oral; conditions: in vivo, po; outline: as §3
Rattus norvegicus [9] = experiment: Mean excretion of chloride in conscious rats at a dose of 3.0 mg/kg given orally; type: ADME, organism-based; parameters: dose 3 mg/kg, route oral; conditions: in vivo, po; outline: as §3
Rattus norvegicus [10] = experiment: Mean excretion of chloride in conscious rats at a dose of 1.0 mg/kg given orally; type: ADME, organism-based; parameters: dose 1 mg/kg, route oral; conditions: in vivo, po; outline: as §3
Rattus norvegicus [11] = experiment: Mean excretion of Cl- in conscious rats at a dose of 0.3 mg/kg given orally; type: ADME, organism-based, Urine; parameters: dose 0.3 mg/kg, route oral; conditions: in vivo, po; outline: as §1
Rattus norvegicus [12] = experiment: Mean excretion of chloride in conscious rats at a dose of 30 mg/kg given orally; type: ADME, organism-based; parameters: dose 30 mg/kg, route oral; conditions: in vivo, po; outline: as §3
Rattus norvegicus [13] = experiment: Mean excretion of potassium in conscious rats at a dose of 3.0 mg/kg given orally; type: ADME, organism-based; parameters: dose 3 mg/kg, route oral; conditions: in vivo, po; outline: as §3
Rattus norvegicus [14] = organism: Rattus norvegicus; experiment: […]; type: ADME, organism-based, Urine; parameters: dose 0.3 mg/kg, route oral; conditions: in vivo, po, 0.3 mg/kg; outline: as §1
Rattus norvegicus [15] = experiment: Mean excretion of sodium in conscious rats at a dose of 0.3 mg/kg given orally; type: ADME, organism-based; parameters: dose 0.3 mg/kg, route oral; conditions: in vivo, po; outline: as §2
Rattus norvegicus [16] = experiment: Mean excretion of sodium in conscious rats at a dose of 10 mg/kg given orally; type: ADME, organism-based; parameters: dose 10 mg/kg, route oral; conditions: in vivo, po; outline: as §2
[17] = Diuretic activity at 40 mg/kg (screening dose 84.7 umol/kg) in […] in a one stage experiment; T/C = urine vol of treated rats / urine vol of control rats; type: functional; outline: as §4
Rattus norvegicus [18] = experiment: Mean excretion of potassium in conscious rats at a dose of 30 mg/kg given orally; type: ADME, organism-based; parameters: dose 30 mg/kg, route oral; conditions: in vivo, po; outline: as §3
Rattus norvegicus [19] = experiment: Mean excretion of potassium in conscious rats at a dose of 0.3 mg/kg given orally; type: ADME, organism-based; parameters: dose 0.3 mg/kg, route oral; conditions: in vivo, po; outline: as §3
Rattus norvegicus [20] = organism: Rattus norvegicus; experiment: […]; type: ADME, organism-based, Urine; parameters: dose 3 mg/kg, route oral; conditions: in vivo, po, 3 mg/kg; outline: as §2
Rattus norvegicus [21] = experiment: Mean excretion of potassium in conscious rats at a dose of 100 mg/kg given orally; type: ADME, organism-based; parameters: dose 100 mg/kg, route oral; conditions: in vivo, po; outline: as §3
Rattus norvegicus [22] = organism: Rattus norvegicus; experiment: […]; type: ADME, organism-based, Urine; parameters: dose 30 mg/kg, route oral; conditions: in vivo, po, 30 mg/kg; outline: as §2
Rattus norvegicus [23] = organism: Rattus norvegicus; experiment: […]; type: ADME, organism-based, Urine; parameters: dose 100 mg/kg, route oral; conditions: in vivo, po, 100 mg/kg; outline: as §2
Rattus norvegicus [24] = experiment: Mean excretion of sodium in conscious rats at a dose of 100 mg/kg given orally; type: ADME, organism-based; parameters: dose 100 mg/kg, route oral; conditions: in vivo, po; outline: as §2
Rattus norvegicus [25] = experiment: Mean excretion of sodium in conscious rats at a dose of 3.0 mg/kg given orally; type: ADME, organism-based; parameters: dose 3 mg/kg, route oral; conditions: in vivo, po; outline: as §2
Rattus norvegicus [26] = organism: Rattus norvegicus; experiment: […]; type: ADME, organism-based, Urine; parameters: dose 10 mg/kg, route oral; conditions: in vivo, po, 10 mg/kg; outline: as §2
[27] = Diuretic activity at 40 mg/kg (screening dose-94.6 umol/kg) in […] in a one stage experiment; T/C = urine vol of treated rats / urine vol of control rats; type: functional; outline: as §4
[28] = Diuretic activity at 40 mg/kg (screening dose 84 umol/kg) in […] in a one stage experiment; T/C = urine vol of treated rats / urine vol of control rats; type: functional; outline: as §4
[29] = Diuretic activity at 40 mg/kg (screening dose-97.3 umol/kg) in […] in a one stage experiment; T/C = urine vol of treated rats / urine vol of control rats; type: functional; outline: as §4
[30] = Diuretic activity at 40 mg/kg (screening dose-97.3 umol/kg) in […] in a two stage experiment; T/C1.2 = urine vol of treated rats / urine vol of control rats; type: functional; outline: as §4
[31] = Diuretic activity at 40 mg/kg (screening dose-75 umol/kg) in […] in a two stage experiment; T/C1.2 = urine vol of treated rats / urine vol of control rats; type: functional; outline: as §4
[32] = Diuretic activity at 40 mg/kg (screening dose-75 umol/kg) in […] in a one stage experiment; T/C = urine vol of treated rats / urine vol of control rats; type: functional; outline: as §4
[33] = Diuretic activity at 40 mg/kg (screening dose-82.4 umol/kg) in […] in a one stage experiment; T/C = urine vol of treated rats / urine vol of control rats; type: functional; outline: as §4

Structure (SMILES) | Mean urine volume (Rattus norvegicus [1]) | Mean excretion of Na+ (Rattus norvegicus [2]) | Mean excretion of Na+ (Rattus norvegicus [3]) | Mean excretion of K+ (Rattus norvegicus [4]) | Mean excretion of K+ (Rattus norvegicus [5]) | Mean excretion of Cl- (Rattus norvegicus [6]) | Mean excretion of Cl- (Rattus norvegicus [8]) | Mean excretion of Cl- (Rattus norvegicus [9]) | Mean excretion of Cl- (Rattus norvegicus [10]) | Mean excretion of Cl- (Rattus norvegicus [11]) | Mean excretion of Cl- (Rattus norvegicus [12]) | Mean excretion of K+ (Rattus norvegicus [13]) | Mean urine volume (Rattus norvegicus [14]) | Mean excretion of Na+ (Rattus norvegicus [15]) | Mean excretion of Na+ (Rattus norvegicus [16]) | Mean excretion of K+ (Rattus norvegicus [18]) | Mean excretion of K+ (Rattus norvegicus [19]) | Mean urine volume (Rattus norvegicus [20]) | Mean excretion of K+ (Rattus norvegicus [21]) | Mean urine volume (Rattus norvegicus [22]) | also measured
CN(C)CC(c1ccccc1Cl)c1nnc2n1-c1ccc(Cl)cc1C(c1ccccc1)=NC2 (stereo unspecified) | 4.54 mL | 1.22 m equiv | 0.93 m equiv | 0.21 m equiv | 0.24 m equiv | 1.69 m equiv | 1.13 m equiv | 0.84 m equiv | 0.93 m equiv | 1.08 m equiv | 1.21 m equiv | 0.22 m equiv | 5.36 mL | 1 m equiv | 1.03 m equiv | 0.16 m equiv | 0.25 m equiv | 4.67 mL | 0.22 m equiv | 6.73 mL | T/C 1.2 [7]: 3.77; T/C 1 [17]: 1.67; Mean urine volume (Rattus norvegicus [23]): 9.85 mL; Mean excretion of Na+ (Rattus norvegicus [24]): 1.76 m equiv; Mean excretion of Na+ (Rattus norvegicus [25]): 0.81 m equiv; Mean urine volume (Rattus norvegicus [26]): 5.37 mL
CN(C)CC(CN(C)C)c1nnc2n1-c1ccc(Cl)cc1C(c1ccccc1)=NC2 |  |  |  |  |  |  |  |  |  |  |  |  |  |  |  |  |  |  |  |  | T/C 1 [27]: 1.22
CN(C)CC(c1ccc(Cl)cc1)c1nnc2n1-c1ccc(Cl)cc1C(c1ccccc1)=NC2 (stereo unspecified) |  |  |  |  |  |  |  |  |  |  |  |  |  |  |  |  |  |  |  |  | T/C 1 [28]: 0.9
CN(C)CCc1nnc2n1-c1ccc(Br)cc1C(c1ccccn1)=NC2 | 4.69 mL | 1.03 m equiv | 0.6 m equiv | 0.33 m equiv | 0.32 m equiv | 1.21 m equiv | 0.81 m equiv | 0.84 m equiv | 0.7 m equiv | 0.81 m equiv | 1.05 m equiv | 0.39 m equiv | 5.94 mL | 0.74 m equiv | 0.77 m equiv | 0.37 m equiv | 0.38 m equiv | 5.53 mL | 0.41 m equiv | 8.05 mL | T/C 1 [29]: 1.75; T/C 1.2 [30]: 3.46; Mean urine volume (Rattus norvegicus [23]): 11.02 mL; Mean excretion of Na+ (Rattus norvegicus [24]): 1.26 m equiv; Mean excretion of Na+ (Rattus norvegicus [25]): 0.79 m equiv; Mean urine volume (Rattus norvegicus [26]): 5.63 mL
CN(C)CC(c1ccccc1)c1nnc2n1-c1ccc(I)cc1C(c1ccccc1)=NC2 (stereo unspecified) | 4.8 mL | 1.98 m equiv | 0.65 m equiv | 0.19 m equiv | 0.25 m equiv | 1.82 m equiv | 1.5 m equiv | 0.76 m equiv | 0.7 m equiv | 0.8 m equiv | 1.73 m equiv | 0.23 m equiv | 5.09 mL | 0.75 m equiv | 1.64 m equiv | 0.24 m equiv | 0.18 m equiv | 4.86 mL | 0.24 m equiv | 12.9 mL | T/C 1.2 [31]: 9.39; T/C 1 [32]: 3.26; Mean urine volume (Rattus norvegicus [23]): 14.57 mL; Mean excretion of Na+ (Rattus norvegicus [24]): 2.09 m equiv; Mean excretion of Na+ (Rattus norvegicus [25]): 0.66 m equiv; Mean urine volume (Rattus norvegicus [26]): 10.8 mL
CN(C)CC(c1ccccc1)c1nnc2n1-c1ccc(S(C)(=O)=O)cc1C(c1ccccc1)=NC2 (stereo unspecified) |  |  |  |  |  |  |  |  |  |  |  |  |  |  |  |  |  |  |  |  | T/C 1 [33]: 0.7
